Source: ChEMBL document CHEMBL4373698, “Biosynthesis of Nonimmunosuppressive FK506 Analogues with Antifungal Activity” (J Nat Prod, 2019)
Converted amounts (≈) assume the structure as drawn. The source made the active and inactive calls. No cut-off for these calls is given here.

Tests used:
[1] = test system: Cryptococcus neoformans; experiment: Antifungal activity against Cryptococcus neoformans H99; assay type: functional, organism-based; conditions: var grubii H99
How it was run: (§1)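 H99 grown in YPD at 30 °C for 20 h, then seeded at OD600 0.01 in RPMI-MOPS-dextrose pH 7 (EUCAST microdilution). Analogues added as 2-fold dilutions from 10 μg/mL; 37 °C, 48 h; OD600 read. Growth expressed relative to no-inhibitor wells after background subtraction; IC50 calculated.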

[2] = Immunosuppressive activity against […] mouse CD4-positive T cells assessed as inhibition of CD3/CD28-induced cell proliferation
How it was run: (§2)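 Spleen cells from 6–8-week B6J mice, red cells lysed; CD4+ T cells labelled with CellTrace Violet at isolation. Stimulated with anti-CD3/CD28 beads with compound for 72 h; stained for CD4 and CD44 plus near-IR live/dead dye; proliferation read by flow cytometry; IC50 from curves.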

[3] = test system: Aspergillus fumigatus; experiment: Antifungal activity against Aspergillus fumigatus Af293; assay type: functional, organism-based
How it was run: (§3)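 Af293 conidia at 10^5/mL in RPMI (8.4 g/L RPMI1640, 34.5 g/L MOPS, 20 g/L dextrose, pH 7) per EUCAST broth microdilution; 2-fold serial dilutions from 10 μg/mL; 35 °C, 48 h; OD600 read. % growth versus no-inhibitor wells after medium-only background subtraction; IC50 derived from growth curves.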

[4] = test system: Cryptococcus neoformans; experiment: Synergistic antifungal activity against Cryptococcus neoformans H99 assessed as FIC index in presence of fluconazole; assay type: functional, var grubii H99
How it was run: (§4)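 Checkerboard with fluconazole: H99 grown overnight in YPD at 30 °C, seeded at OD600 0.01 in RPMI 1640 per EUCAST. Test agent 2-fold serially diluted. FIC index calculated per strain; ≤0.5 synergy, >0.5–1.0 additive, >1.0–2.0 no interaction, >2.0 antagonism.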

[5] = test system: Candida albicans; experiment: Antifungal activity against Candida albicans SC5314; assay type: functional, organism-based
How it was run: (§5)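 SC5314 grown in YPD at 30 °C for 16 h, washed twice and resuspended in PBS. Seeded at 1.25 × 10^5 cells per well in 100% FBS with 2-fold dilutions from 10 μg/mL; 37 °C, 24 h. XTT (500 μg/mL in PBS, menadione final 10 μM) added, 2 h at 37 °C in the dark; OD490 read; IC50.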

[6] = test system: Aspergillus fumigatus; experiment: Antifungal activity against Aspergillus fumigatus Af293 after 48 hrs by EUCAST-based microdilution assay; assay type: functional, organism-based; conditions: Af293, 48 h; how it was run: as §3
[7] = Immunosuppressive activity against […] mouse CD4-positive T cell cells assessed as inhibition of CD3/CD28-induced cell proliferation after 72 hrs by FACS analysis; how it was run: as §2
[8] = test system: Candida albicans; experiment: Antifungal activity against Candida albicans SC5314 after 24 hrs by XTT assay; assay type: functional, organism-based; conditions: SC5314, 24 h; how it was run: as §5
[9] = test system: Cryptococcus neoformans; experiment: Antifungal activity against Cryptococcus neoformans H99 after 48 hrs by EUCAST-based microdilution assay; assay type: functional, organism-based; conditions: var grubii H99 ; how it was run: as §1
[10] = test system: Cryptococcus neoformans; experiment: Synergistic antifungal activity against Cryptococcus neoformans H99 assessed as FIC index in presence of fluconazole after 48 hrs by checker board assay; assay type: functional, var grubii H99; how it was run: as §4
[11] = test system: Cryptococcus neoformans; experiment: Synergistic antifungal activity against Cryptococcus neoformans H99 in presence of 1.25 ug/ml fluconazole after 48 hrs by checker board assay; assay type: functional, organism-based; conditions: var grubii H99 
[12] = test system: Cryptococcus neoformans; experiment: Antifungal activity against Cryptococcus neoformans harboring frr1 deletion mutant at 30 ug/ml; assay type: functional, organism-based
[13] = test system: Cryptococcus neoformans; experiment: Synergistic antifungal activity against Cryptococcus neoformans H99 in presence of 2.5 ug/ml fluconazole after 48 hrs by checker board assay; assay type: functional, organism-based; conditions: var grubii H99 

Compound	IC50 [6]	IC50 [7]	IC50 [8]	IC50 [9]	also measured
C=CC[C@@H]1/C=C(\C)C[C@H](C)C[C@H](OC)[C@H]2O[C@@](O)(C(=O)C(=O)N3CCCC[C@H]3C(=O)O[C@H](/C(C)=C/[C@@H]3CC[C@@H](O)[C@H](OC)C3)[C@H](C)[C@@H](O)CC1=O)[C@H](C)C[C@@H]2OC [TACROLIMUS ANHYDROUS]	–	–	–	–	IC50 [1]: 0.001 µg/mL (≈ 0.00124 µM); IC50 [2]: 0.027 ng/mL (≈ 3.36e-05 µM); IC50 [3]: 0.015 µg/mL (≈ 0.0187 µM); fractional inhibitory concentration index (FICI) [4]: 0.38; IC50 [5]: 0.005 µg/mL (≈ 0.00622 µM)
CC[C@@H]1/C=C(\C)C[C@H](C)C[C@H](OC)[C@H]2O[C@@](O)(C(=O)C(=O)N3CCCC[C@H]3C(=O)O[C@H](/C(C)=C/[C@@H]3CC[C@@H](O)[C@H](O)C3)[C@H](C)[C@@H](O)CC1=O)[C@H](C)C[C@@H]2OC	12.2 µg/mL (≈ 15.7 µM)	0.00327 µg/mL (≈ 0.00421 µM)	0.079 µg/mL (≈ 0.102 µM)	0.027 µg/mL (≈ 0.0347 µM)	–
CC[C@@H]1/C=C(\C)C[C@H](C)C[C@H](OC)[C@H]2O[C@@](O)(CC(=O)N3CCCC[C@H]3C(=O)O[C@H](/C(C)=C/[C@@H]3CC[C@@H](O)[C@H](O)C3)[C@H](C)[C@@H](O)CC1=O)[C@H](C)C[C@@H]2OC	307 µg/mL (≈ 402 µM)	0.258 µg/mL (≈ 0.338 µM)	2.85 µg/mL (≈ 3.73 µM)	3.3 µg/mL (≈ 4.32 µM)	fractional inhibitory concentration index (FICI) [10]: 0.19; IC50 [11]: 0.0625 µg/mL; Activity [12]: inactive
C=CC[C@@H]1/C=C(\C)C[C@H](C)C[C@H](OC)[C@H]2O[C@@](O)(CC(=O)N3CCCC[C@H]3C(=O)O[C@H](/C(C)=C/[C@@H]3CC[C@@H](O)[C@H](O)C3)[C@H](C)[C@@H](O)CC1=O)[C@H](C)C[C@@H]2OC	–	–	–	–	IC50 [1]: 0.154 µg/mL (≈ 0.198 µM); IC50 [2]: 15.1 ng/mL (≈ 0.0194 µM); IC50 [3]: 29.8 µg/mL (≈ 38.4 µM); IC50 [5]: 2.8 µg/mL (≈ 3.6 µM)
CCC[C@@H]1/C=C(\C)C[C@H](C)C[C@H](OC)[C@H]2O[C@@](O)(C(=O)C(=O)N3CCCC[C@H]3C(=O)O[C@H](/C(C)=C/[C@@H]3CC[C@@H](O)[C@H](O)C3)[C@H](C)[C@@H](O)CC1=O)[C@H](C)C[C@@H]2OC	0.415 µg/mL (≈ 0.524 µM)	0.00172 µg/mL (≈ 0.00218 µM)	0.059 µg/mL (≈ 0.0745 µM)	0.033 µg/mL (≈ 0.0417 µM)	–
CC[C@@H]1/C=C(\C)C[C@H](C)C[C@H](OC)[C@H]2O[C@@](O)(CC(=O)N3CCCC[C@H]3C(=O)O[C@H](/C(C)=C/[C@@H]3CC[C@@H](O)[C@H](OC)C3)[C@H](C)[C@@H](O)CC1=O)[C@H](C)C[C@@H]2OC	7.82 µg/mL (≈ 10.1 µM)	0.025 µg/mL (≈ 0.0321 µM)	0.662 µg/mL (≈ 0.851 µM)	0.355 µg/mL (≈ 0.456 µM)	fractional inhibitory concentration index (FICI) [10]: 0.19; Activity [12]: inactive; IC50 [13]: 0.031 µg/mL
CO[C@H]1C[C@@H](C)C/C(C)=C/[C@@H](C)C(=O)C[C@H](O)[C@@H](C)[C@@H](/C(C)=C/[C@@H]2CC[C@@H](O)[C@H](OC)C2)OC(=O)[C@@H]2CCCCN2C(=O)C[C@]2(O)O[C@H]1[C@@H](OC)C[C@H]2C	230 µg/mL (≈ 302 µM)	1.98 µg/mL (≈ 2.6 µM)	6.07 µg/mL (≈ 7.95 µM)	2.47 µg/mL (≈ 3.23 µM)	fractional inhibitory concentration index (FICI) [10]: 0.5; IC50 [11]: 0.125 µg/mL; Activity [12]: inactive
C=CC[C@@H]1/C=C(\C)C[C@H](C)C[C@H](OC)[C@H]2O[C@@](O)(CC(=O)N3CCC[C@H]3C(=O)O[C@H](/C(C)=C/[C@@H]3CC[C@@H](O)[C@H](O)C3)[C@H](C)[C@@H](O)CC1=O)[C@H](C)C[C@@H]2OC	> 50 µg/mL	0.886 µg/mL (≈ 1.16 µM)	3440 µg/mL (≈ 4520 µM)	221 µg/mL (≈ 290 µM)	–
CCC[C@@H]1/C=C(\C)C[C@H](C)C[C@H](OC)[C@H]2O[C@@](O)(CC(=O)N3CCCC[C@H]3C(=O)O[C@H](/C(C)=C/[C@@H]3CC[C@@H](O)[C@H](OC)C3)[C@H](C)[C@@H](O)CC1=O)[C@H](C)C[C@@H]2OC	14.1 µg/mL (≈ 17.8 µM)	0.0255 µg/mL (≈ 0.0323 µM)	0.817 µg/mL (≈ 1.03 µM)	0.151 µg/mL (≈ 0.191 µM)	–
C=CC[C@@H]1/C=C(\C)C[C@H](C)C[C@H](OC)[C@H]2O[C@@](O)(CC(=O)N3CCCC[C@H]3C(=O)O[C@H](/C(C)=C/[C@@H]3CC[C@@H](O)[C@H](OC)C3)[C@H](C)[C@@H](O)CC1=O)[C@H](C)C[C@@H]2OC	–	–	–	–	IC50 [1]: 0.036 µg/mL (≈ 0.0456 µM); IC50 [2]: 0.513 ng/mL (≈ 0.000649 µM); IC50 [3]: 24.2 µg/mL (≈ 30.6 µM); IC50 [5]: 0.963 µg/mL (≈ 1.22 µM)
CCC[C@@H]1/C=C(\C)C[C@H](C)C[C@H](OC)[C@H]2O[C@@](O)(CC(=O)N3CCCC[C@H]3C(=O)O[C@H](/C(C)=C/[C@@H]3CC[C@@H](O)[C@H](O)C3)[C@H](C)[C@@H](O)CC1=O)[C@H](C)C[C@@H]2OC	> 50 µg/mL	0.0459 µg/mL (≈ 0.059 µM)	4.26 µg/mL (≈ 5.48 µM)	8.85 µg/mL (≈ 11.4 µM)	–
CO[C@H]1C[C@@H](C)C/C(C)=C/[C@@H](C)C(=O)C[C@H](O)[C@@H](C)[C@@H](/C(C)=C/[C@@H]2CC[C@@H](O)[C@H](O)C2)OC(=O)[C@@H]2CCCCN2C(=O)C[C@]2(O)O[C@H]1[C@@H](OC)C[C@H]2C	> 50 µg/mL	3.38 µg/mL (≈ 4.5 µM)	837 µg/mL (≈ 1120 µM)	54.5 µg/mL (≈ 72.7 µM)	–
CC[C@@H]1/C=C(\C)C[C@H](C)C[C@H](OC)[C@H]2O[C@@](O)(C(=O)C(=O)N3CCCC[C@H]3C(=O)O[C@H](/C(C)=C/[C@@H]3CC[C@@H](O)[C@H](OC)C3)[C@H](C)[C@@H](O)CC1=O)[C@H](C)C[C@@H]2OC [ASCOMYCIN]	–	–	–	–	fractional inhibitory concentration index (FICI) [10]: 0.5
C=CC[C@@H]1/C=C(\C)C[C@H](C)C[C@H](OC)[C@H]2O[C@@](O)(C(=O)C(=O)N3CCCC[C@H]3C(=O)O[C@H](/C(C)=C/[C@@H]3CC[C@@H](O)[C@H](O)C3)[C@H](C)[C@@H](O)CC1=O)[C@H](C)C[C@@H]2OC	–	–	–	–	IC50 [1]: 0.005 µg/mL (≈ 0.00633 µM); IC50 [2]: 0.246 ng/mL (≈ 0.000311 µM); IC50 [3]: 0.165 µg/mL (≈ 0.209 µM); IC50 [5]: 0.106 µg/mL (≈ 0.134 µM)
